Data reported in the EternaBench riboswitch data.

Assays:
MS2 coat protein [1] = assay: apparent Kd, MS2 coat protein; higher = weaker binding; RNA-MaP array; tryptophan 2.4 mM where present
Method in brief: (§1)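 The apparent Kd is the median of filtered binding-curve fits, one per cluster, to green signal normalised to red-channel RNA signal and control-cluster median Fmax. The clusters were on Illumina sequencing chips, and stalled E. coli RNA polymerase had transcribed the designs on them. Titration used SNAP-549-labelled MS2 coat protein from 0.7 or 1.5 nM, doubling to 3 µM, without and then with constant ligand, in 100 mM Tris-HCl pH 7.5, 80 mM KCl, 4 mM MgCl2, BSA, DTT, yeast tRNA and Tween-20.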

MS2 coat protein [2] = assay: apparent Kd, MS2 coat protein; higher = weaker binding; RNA-MaP array; theophylline 2 mM where present
Method in brief: as §1

[3] = designed as: ON switch for tryptophan, no ligand
[4] = ligand present: tryptophan, designed as: ON switch for tryptophan
[5] = designed as: OFF switch for tryptophan, no ligand
[6] = ligand present: tryptophan, designed as: OFF switch for tryptophan
[7] = designed as: OFF switch for theophylline, no ligand
[8] = ligand present: theophylline, designed as: OFF switch for theophylline
[9] = designed as: ON switch for theophylline, no ligand
[10] = ligand present: theophylline, designed as: ON switch for theophylline

AGAGUCUAGUCGGCCGCCACUCAUGUCCAAAGGACAUGAGGAUCACCCAUGUACCAAUGGUACAUGAGGACCGGGACUGGACUCA
apparent Kd (MS2 coat protein [1]; [3]): 27.7 nM
apparent Kd (MS2 coat protein [1]; [4]): 8.33 nM

GAUAUACGUGCGGCCGCCACUGAGUGGCGGGCGUGUCGAGUUACAUGAGGAUCACCCAUGUCACUCAGGACCGGGCACGGAAUUU
apparent Kd (MS2 coat protein [1]; [5]): 9.98 nM
apparent Kd (MS2 coat protein [1]; [6]): 11.4 nM

ACCUGCGUUUGUUUCUUUCUGACGCAGGUUCGAGGACCGGUACGGCCGCCACUCGGACAUGAGGAUCACCCAUGUUUGACAUGGG
apparent Kd (MS2 coat protein [1]; [5]): 57.3 nM
apparent Kd (MS2 coat protein [1]; [6]): 17.3 nM

CGCACAUGAGGAUCACCCAUGUGAGGGCGUCGAGGACCGGUACGGCCGCCACUCGCAGGACAUGAGGAUCACCCAUGUGCCGCCG
apparent Kd (MS2 coat protein [1]; [3]): 116 nM
apparent Kd (MS2 coat protein [1]; [4]): 57.2 nM

UAACAUGAGGAUCACCCAUGUUUAGAAGAACGAGGACCGGUACGGCCGCCACUCGAAAAGUGGAAGAAAAGAGGGAUAGAAUGAU
apparent Kd (MS2 coat protein [1]; [3]): 12.2 nM
apparent Kd (MS2 coat protein [1]; [4]): 12.6 nM

AGCCACUCGAACAUGGGUGACGAGUGGCAACGAGGACCGGUACGGCCGCCACUCGAAUAAACAUGAGGAUCACCCAUGUACAAAU
apparent Kd (MS2 coat protein [1]; [3]): 292 nM
apparent Kd (MS2 coat protein [1]; [4]): 214 nM

CACGAAAGAUCGGCCGCCACUCAUGUUUCUUACAUGAGGAUCACCCAUGUAUUUUCUUUCUUUUAGAGGACCGGGAUUGAGCGUG
apparent Kd (MS2 coat protein [1]; [3]): 155 nM
apparent Kd (MS2 coat protein [1]; [4]): 29.8 nM

GGCUAUACUACGGCCGCCACUGAACAUGAGGAUCACCCAUGUAAUGUUCAGAUUUUUUUUUUUUACAGGACCGGGUAGAAUUGCC
apparent Kd (MS2 coat protein [1]; [3]): 195 nM
apparent Kd (MS2 coat protein [1]; [4]): 104 nM

GGCAAAAGGUCGGCCGCCACUGUAGGAUGUGUUCUUUCACAUGAGGAUCACCCAUGUUGUUAUUAUAGGACCGGGAUUUUAGGAC
apparent Kd (MS2 coat protein [1]; [5]): 21.8 nM
apparent Kd (MS2 coat protein [1]; [6]): 21.1 nM

UAAUGCAGGUCGGCCGCCACUACACACAUGAGGAUCACCCAUGUAGUUACUGGGUGAAGUGGCAGUAGGACCGGGACCUGCAUAC
apparent Kd (MS2 coat protein [1]; [3]): 372 nM
apparent Kd (MS2 coat protein [1]; [4]): 470 nM

CUAUAAGUACCGGUCCUCAGAUCCUCAUGACGAGGACCGGUACGGCCGCCACUCGAAACAUGAGGAUCACCCAUGUAAUAAUAUU
apparent Kd (MS2 coat protein [1]; [5]): 20.2 nM
apparent Kd (MS2 coat protein [1]; [6]): 19.3 nM

AGAGUCUAGUCGGCCGCCACUCAUGUCCAAUGGACAUGAGGAUCACCCAUGUACCGAAGGUACAUGAGGACCGGGACUGGACUCA
apparent Kd (MS2 coat protein [1]; [3]): 153 nM
apparent Kd (MS2 coat protein [1]; [4]): 11.7 nM

UUAAUUAUUGAAUCGUAUUGGUAUUAAGAACGAGGACCGGUACGGCCGCCACUCGUGAUAUACAUGAGGAUCACCCAUGUUAGCA
apparent Kd (MS2 coat protein [1]; [3]): 14.8 nM
apparent Kd (MS2 coat protein [1]; [4]): 14 nM

AAGGGAGAAUCAGAUACCAGAGUAAGAUGGCAUGAUAAUUACAUGAGGAUCACCCAUGUACUCCCUUGGCAGCUGACAAUAUAUU
apparent Kd (MS2 coat protein [2]; [7]): 10.2 nM
apparent Kd (MS2 coat protein [2]; [8]): 12.2 nM

GGAAUAACGAUUGAUACCAGCAUGUUAACAUGAGGAUCACCCAUGUUAAGGAUAACAUAAUGCCCUUGGCAGCAACGGAAACCCG
apparent Kd (MS2 coat protein [2]; [9]): 21.3 nM
apparent Kd (MS2 coat protein [2]; [10]): 12.9 nM

AGCAGUACAACAGAUACCAGACUUUUAAUGCCUCUAAUUACAUGAGGAUCACCCAUGUUUGUCCCUUGGCAGCUGUUGUACUGCA
apparent Kd (MS2 coat protein [2]; [7]): 136 nM
apparent Kd (MS2 coat protein [2]; [8]): 211 nM

AGUGUAUCCAUCGAUACCAGCCACAACGUAACAUACACAUGAGGAUCACCCAUGUUGUGUGGCCCUUGGCAGCGGUGCCUGUGUA
apparent Kd (MS2 coat protein [2]; [9]): 14.3 nM
apparent Kd (MS2 coat protein [2]; [10]): 12.2 nM

AGAACAAAACUAAAUAAACAACUGGGUGAUACCAGCACAUGUGCGUGCCCUUGGCAGCAUCCGGCCACAUGAGGAUCACCCAUGU
apparent Kd (MS2 coat protein [2]; [9]): 74 nM
apparent Kd (MS2 coat protein [2]; [10]): 155 nM

AUUAUCAUGGUCAUUUAUAUUUCGUCAGAUACCAGACUAGAUAUAGUCCCUUGGCAGCUGUUACAUGAGGAUCACCCAUGUUAUU
apparent Kd (MS2 coat protein [2]; [7]): 124 nM
apparent Kd (MS2 coat protein [2]; [8]): 46.6 nM

AGCCCUGUACUAGAUACCAGCUACAUGAGGAUCACCCAUGUGCGUCAAGACUGACUGUGUAGCCCUUGGCAGCUACUCGCAUGUA
apparent Kd (MS2 coat protein [2]; [7]): 15.7 nM
apparent Kd (MS2 coat protein [2]; [8]): 25.5 nM

UCUUGGUCCGCAAGGACCUUGAGUUGCGAUACCAGCACGGUAACGUGCCCUUGGCAGCGCACAUGAGGAUCACCCAUGUGGUGUU
apparent Kd (MS2 coat protein [2]; [7]): 261 nM
apparent Kd (MS2 coat protein [2]; [8]): 236 nM

ACGACGCAUAGUGAUACCAGUAGAACAUGAGGAUCACCCAUGUCUGUGGCGCACCACCUCUGCCCUUGGCAGCACUAUGCGUCAG
apparent Kd (MS2 coat protein [2]; [9]): 13.4 nM
apparent Kd (MS2 coat protein [2]; [10]): 12.8 nM

GGUAGCAGGACUGAUACCAGUCCAGCGAAUCAUACGACGCAACAUGAGGAUCACCCAUGUGACCCUUGGCAGCAGACUGCUACCG
apparent Kd (MS2 coat protein [2]; [9]): 24.7 nM
apparent Kd (MS2 coat protein [2]; [10]): 14.5 nM

ACAUGAGGAUCACCCAUGUAAUGGCACGAUACCAGCUGAUCCCGUGGCCCUUGGCAGCGUCCGGUGUGGUCCGCCGGGUUGGACG
apparent Kd (MS2 coat protein [2]; [9]): 23.1 nM
apparent Kd (MS2 coat protein [2]; [10]): 35 nM

ACAUGAGGAUCACCCAUGUCUGCCACUGAUACCAGCGGAAGCCAACGCCCUUGGCAGCAGAACAUGAGGAUCACCCAUGUAGGCA
apparent Kd (MS2 coat protein [2]; [9]): 308 nM
apparent Kd (MS2 coat protein [2]; [10]): 169 nM

GCACCAGGUACGGAUACCAGCUAUAGGCCCAAUGGGCGACAUGAGGAUCACCCAUGUAAUGGCCCUUGGCAGCUGUACCUGGUGC
apparent Kd (MS2 coat protein [2]; [9]): 88.3 nM
apparent Kd (MS2 coat protein [2]; [10]): 13.7 nM

AGUGUUAUAACUGAUACCAGACUCUCAUGUUUACAUGAGGAUCACCCAUGUUAUUUCUUUGUCCCUUGGCAGCAGAAUUAACACA
apparent Kd (MS2 coat protein [2]; [9]): 208 nM
apparent Kd (MS2 coat protein [2]; [10]): 38.2 nM

CAACAAGUAACUGAUACCAGUGUACUGACAUGAGGAUCACCCAUGUUGGGUUUUGUUGUACACCCUUGGCAGCAGAAUCUUGUUG
apparent Kd (MS2 coat protein [2]; [7]): 60.7 nM
apparent Kd (MS2 coat protein [2]; [8]): 82.5 nM

UUUACAUGAGGAUCACCCAUGUUCCAUGAUACCAGACAUGAAAAUGUCCCUUGGCAGCAUGAAUGAUUCAUAGGAUAAUUAUGGG
apparent Kd (MS2 coat protein [2]; [9]): 98.7 nM
apparent Kd (MS2 coat protein [2]; [10]): 52.9 nM

UCGUGUAUAUCGGAUACCAGUGAGAAGGAUACAUGAGGAUCACCCAUGUGAGUUGAUGUACACCCUUGGCAGCUGUAUAUAUCUA
apparent Kd (MS2 coat protein [2]; [9]): 49.9 nM
apparent Kd (MS2 coat protein [2]; [10]): 26.2 nM

UAUAACAUGAGGAUCACCCAUGUAAGUGAUACCAGAUAAAUAAUAGUCCCUUGGCAGCAUAUUGGGAAAAUGUAUAAUAUAUAUU
apparent Kd (MS2 coat protein [2]; [9]): 57.8 nM
apparent Kd (MS2 coat protein [2]; [10]): 57.4 nM

CGAUGAUGAAGGGAUACCAGAAAUGGUAUUCCUUUAUUUCUUACAUGAGGAUCACCCAUGUUCCCUUGGCAGCUUUUUAUCAUCG
apparent Kd (MS2 coat protein [2]; [7]): 75.7 nM
apparent Kd (MS2 coat protein [2]; [8]): 117 nM

UCCUCCUCCGCAAGGAGGAGGAGUUGCGAUACCAGCACGGCAACGUGCCCUUGGCAGCGCACAUGAGGAUCACCCAUGUCAUGUU
apparent Kd (MS2 coat protein [2]; [7]): 19.4 nM
apparent Kd (MS2 coat protein [2]; [8]): 24.3 nM

AGCUCAUAGAGUGAUACCAGACUACAUGAGGAUCACCCAUGUUACUUUUAAAUAUCAUUUGUCCCUUGGCAGCACAUGAAGAGCA
apparent Kd (MS2 coat protein [2]; [7]): 13.6 nM
apparent Kd (MS2 coat protein [2]; [8]): 12.7 nM

AUAAGUAAUGUUUCGUGUAUUAUUACAGAUACCAGACUAUACGUUGUCCCUUGGCAGCUGGAUUACAUGAGGAUCACCCAUGUUG
apparent Kd (MS2 coat protein [2]; [7]): 15.8 nM
apparent Kd (MS2 coat protein [2]; [8]): 27.5 nM

UAACAUGAGGAUCACCCAUGUAUAGUCGAUACCAGCUCAAGGAAGAGCCCUUGGCAGCGACACUGCCAAGCAUGGGUCAUGGCAG
apparent Kd (MS2 coat protein [2]; [9]): 21.1 nM
apparent Kd (MS2 coat protein [2]; [10]): 33.4 nM

AAUAACAUGAGGAUCACCCAUGUAAAAGAUACCAGGGUGAUGAUCCUCCCUUGGCAGCUUACAGCUGAUCAAUAAGAUCGGCUGA
apparent Kd (MS2 coat protein [2]; [10]): 257 nM

GGUCUCUGGAGCGAUACCAGCUUGAUCGUACUGGCCUGGUACAUGAGGAUCACCCAUGUAAGCCCUUGGCAGCGCUCCAGAGACC
apparent Kd (MS2 coat protein [2]; [7]): 12.3 nM
apparent Kd (MS2 coat protein [2]; [8]): 28.1 nM

GAGGGUGAAUCUCUGGUCCGUUUGACGGAUACCAGCGAGAGGUAUCGCCCUUGGCAGCCGACGACAUGAGGAUCACCCAUGUUAA
apparent Kd (MS2 coat protein [2]; [7]): 17.9 nM
apparent Kd (MS2 coat protein [2]; [8]): 109 nM

ACAUCCAGGUUAAUCGUGGGCAUACUCGAUACCAGUAUUUUAAUCUACCCUUGGCAGCGACAUGAGGAUCACCCAUGUGCGAUGA
apparent Kd (MS2 coat protein [2]; [7]): 12.4 nM
apparent Kd (MS2 coat protein [2]; [8]): 19.3 nM
